Results from ChEMBL document CHEMBL1148599, “Antitumor benzothiazoles. 26.(1) 2-(3,4-dimethoxyphenyl)-5-fluorobenzothiazole (GW 610, NSC 721648), a simple fluorinated 2-arylbenzothiazole, shows potent and selective inhibitory activity against lung, colon, and breast cancer cell lines” (2006).
The source made the active and inactive calls. The calls are words filed in the database; no cut-off is given here.

Assays:
HCC 2998 [1] = experiment: Antiproliferative activity against human colon cancer cell line HCC2998; type: functional
How it was run: (§1)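 Cells kept in RPMI 1640 with 2 mM L-glutamine and 10% FCS at 37 °C, 5% CO2. Seeded 5 × 10³/well, left 24 h to adhere, then exposed 72 h to 0.1 nM–100 µM final (DMSO stocks diluted in medium, n = 8). MTT 400 µg/mL final added at dosing and at 72 h, 4 h at 37 °C. Formazan dissolved in DMSO:glycine pH 10.5, A550 read. GI50 from triplicate tests.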

KM12 [2] = experiment: Antiproliferative activity against human colon cancer cell line KM12; type: functional; how it was run: as §1
MDA-MB-468 [3] = experiment: Antiproliferative activity against human breast cancer cell line MDA468; type: functional; how it was run: as §1
MCF7 [4] = experiment: Antiproliferative activity against human breast cancer cell line MCF7; type: functional; how it was run: as §1
MDA-MB-468 [5] = experiment: Ability to induce CYP1A1 protein expression in […] human breast cancer cell line MDA468; type: functional, cell-based
How it was run: (§2)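 Whole-cell lysates from untreated cultures and from cells exposed 24 h to 10 nM–10 µM compound. Protein-normalized samples heated 95 °C 5 min, run on 10% SDS-PAGE and electroblotted to PVDF. Probed with polyclonal anti-human CYP1A1/1A2 antiserum and an alkaline phosphatase secondary, developed with BCIP/NBT. Recombinant CYP1A1 served as positive control for the 52 kDa band.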

MCF7 [6] = experiment: Ability to induce CYP1A1 protein expression in […] human breast cancer cell line MCF7; type: functional, cell-based; how it was run: as §2
KM12 [7] = experiment: Ability to induce CYP1A1 protein expression in sensitive human colon cancer cell line KM12; type: functional, cell-based; how it was run: as §2
HCC 2998 [8] = experiment: Ability to induce CYP1A1 protein expression in sensitive human colon cancer cell line HCC2998; type: functional, cell-based; how it was run: as §2

SMILES	GI50 (HCC 2998 [1]) [nM]	GI50 (MDA-MB-468 [3]) [nM]	GI50 (MCF7 [4]) [nM]	GI50 (KM12 [2]) [nM]	Activity (MDA-MB-468 [5])	Activity (MCF7 [6])	Activity (KM12 [7])	Activity (HCC 2998 [8])
Oc1ccc(-c2nc3ccccc3s2)cc1O	6990	220	2190	15600				
Fc1ccc2sc(-c3ccc4c(c3)OCO4)nc2c1	22300	570	20700	25100	Active	Active		
COc1ccc(-c2nc3cc(F)ccc3s2)c(OC)c1OC	37	120	23	14200				
c1ccc2sc(-c3ccc4c(c3)OCO4)nc2c1	68300	800	57800	98600				
COc1cc(-c2nc3cc(F)ccc3s2)cc(O)c1OC	6490	88	653	47500				
COc1ccc(-c2nc3cc(F)ccc3s2)cc1	12400	330	490	24600				
COc1ccc(-c2nc3c(F)cccc3s2)cc1OC	1060	5	5	850				
Cc1cc(-c2nc3ccccc3s2)ccc1N	> 100000	< 0.1		> 100000				
COc1cc(OC)cc(-c2nc3cc(F)ccc3s2)c1	5210	310	1230	7550				
COc1ccc(-c2nc3ccccc3s2)cc1OC	42500	530	52700	74200	Active	Active		
COc1cc(-c2nc3cc(F)ccc3s2)cc(OC)c1OC	21100	2.1	1.9	13000				

The next lines start with results.

GI50 (HCC 2998 [1]) [nM]	GI50 (MDA-MB-468 [3]) [nM]	GI50 (MCF7 [4]) [nM]	SMILES	GI50 (KM12 [2]) [nM]	Activity (MDA-MB-468 [5])	Activity (MCF7 [6])	Activity (KM12 [7])	Activity (HCC 2998 [8])
2500	480	760	COc1ccc(-c2nc3cc(F)ccc3s2)cc1Cl	7050				
> 100000	< 0.1		Cc1cc(-c2nc3cc(F)ccc3s2)ccc1N	> 100000				
53500	48	65	COCOc1ccc(-c2nc3cc(F)ccc3s2)cc1OC	19200				
3320	92	80	CCOc1cc(-c2nc3cc(F)ccc3s2)ccc1OC	5420				
3450	420	850	COc1ccc(-c2nc3cc(F)ccc3s2)cc1Br	6700				
20000	770	13600	COc1ccc(-c2nc3cc(Br)ccc3s2)cc1OC	65200				
6210	5	62	COc1ccc(-c2nc3ccc(F)cc3s2)cc1OC	24100				
4880	1000	27900	COc1ccc(-c2nc3cc(Cl)ccc3s2)cc1OC	12400				
13700	640	870	COc1ccc(-c2nc3cc(F)ccc3s2)cc1F	20600				
540	58	48	COc1ccc(-c2nc3cc(F)ccc3s2)cc1C	18600				
940	360	820	COc1ccc(-c2nc3cc(F)ccc3s2)cc1I	6900				
7600	50	500	COc1ccc(-c2nc3cc(F)ccc3s2)cc1O	18400				
1640	190	720	Oc1ccc(-c2nc3cc(F)ccc3s2)cc1O	13000				
1040	170	750	COc1cc(-c2nc3cc(F)ccc3s2)ccc1O	47300				
	< 0.1		COc1ccc(-c2nc3cc(F)ccc3s2)cc1OC	290	Active	Active	inactive	inactive
	55		CCOc1ccc(-c2nc3cc(F)ccc3s2)cc1OCC	38500				
